Measured values from ChEMBL document CHEMBL3102810, “Alkylamino derivatives of pyrazinamide: synthesis and antimycobacterial evaluation” (Bioorg Med Chem Lett, 2014).
In brackets after ≈: the same amount, converted by molar mass. Activity calls are given as the source filed them. The calls are words filed in the database; no cut-off is given here.

Tests used:
Mycobacterium avium [1] = test: Antimycobacterial activity against pyrazinamide-resistant Mycobacterium avium CNCTC My 152/73 after 5 days by microplate alamar blue assay; assay type: functional; conditions: CNCTC My 152/73, 120 h
Method in brief: (§1)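 Microplate alamar blue assay run at pH 5.6, using conditions optimized for pyrazinamide. Strains came from the Czech National Collection of Type Cultures. MIC was read in µg/mL and converted to µM using molecular weight.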

[2] = Lipophilicity, log K of the compound by HPLC analysis; assay type: physicochemical
Mycobacterium avium [3] = test: Antimycobacterial activity against pyrazinamide-resistant Mycobacterium avium CNCTC My 80/72 after 5 days by microplate alamar blue assay; assay type: functional; conditions: CNCTC My 80/72, 120 h; method in brief: as §1
Mycobacterium kansasii = test: Antimycobacterial activity against pyrazinamide-resistant Mycobacterium kansasii CNCTC My 235/80 after 5 days by microplate alamar blue assay; assay type: functional; conditions: CNCTC My 235/80, 120 h; method in brief: as §1
[4] = tested on: Mycobacterium tuberculosis; test: Antimycobacterial activity against Mycobacterium tuberculosis H37Rv CNCTC My 331/88 after 5 days by microplate alamar blue assay; assay type: functional; conditions: H37Rv CNCTC My 331/88, 120 h; method in brief: as §1
[5] = tested on: Trichophyton mentagrophytes; test: Antifungal activity against Trichophyton mentagrophytes 445 after 72 to 120 hrs by microdilution broth method; assay type: functional, organism-based
Lichtheimia corymbifera = test: Antifungal activity against Absidia corymbifera 272 after 72 to 120 hrs by microdilution broth method; assay type: functional, organism-based
Aspergillus fumigatus = test: Antifungal activity against Aspergillus fumigatus 231 after 72 to 120 hrs by microdilution broth method; assay type: functional, organism-based
Nakaseomyces glabratus = test: Antifungal activity against Candida glabrata 20/I after 72 to 120 hrs by microdilution broth method; assay type: functional, organism-based
Trichosporon asahii = test: Antifungal activity against Trichosporon asahii 1188 after 72 to 120 hrs by microdilution broth method; assay type: functional, organism-based
Pichia kudriavzevii = test: Antifungal activity against Candida krusei E28 after 72 to 120 hrs by microdilution broth method; assay type: functional, organism-based
Candida tropicalis = test: Antifungal activity against Candida tropicalis 156 after 72 to 120 hrs by microdilution broth method; assay type: functional, organism-based
Candida albicans = test: Antifungal activity against Candida albicans ATCC 44859 after 72 to 120 hrs by microdilution broth method; assay type: functional, organism-based
[6] = tested on: Trichophyton mentagrophytes; test: Antifungal activity against Trichophyton mentagrophytes after 72 to 120 hrs by microdilution broth method; assay type: functional, organism-based
[7] = tested on: Staphylococcus epidermidis; test: Antibacterial activity against Staphylococcus epidermidis H 6966/08 after 48 hrs by microdilution broth method; assay type: functional
Method in brief: (§2)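 Antibacterial screen with compound concentrations up to a highest level of 500 µM. Results expressed as MIC in µM.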

Klebsiella pneumoniae [8] = test: Antibacterial activity against ESBL positive Klebsiella pneumoniae J 14368/08 after 24 to 48 hrs by microdilution broth method; assay type: functional, organism-based; method in brief: as §2
Klebsiella pneumoniae [9] = test: Antibacterial activity against Klebsiella pneumoniae D 11750/08 after 24 to 48 hrs by microdilution broth method; assay type: functional, organism-based; method in brief: as §2
Enterococcus sp. = test: Antibacterial activity against Enterococcus sp. J 14365/08 after 24 to 48 hrs by microdilution broth method; assay type: functional, organism-based; method in brief: as §2
[10] = tested on: Staphylococcus epidermidis; test: Antibacterial activity against methicillin-resistant Staphylococcus epidermidis H 5996/08 after 24 to 48 hrs by microdilution broth method; assay type: functional, organism-based
Pseudomonas aeruginosa = test: Antibacterial activity against Pseudomonas aeruginosa CCM 1961 after 24 to 48 hrs by microdilution broth method; assay type: functional, organism-based; method in brief: as §2
Escherichia coli = test: Antibacterial activity against Escherichia coli CCM 4517 after 24 to 48 hrs by microdilution broth method; assay type: functional, organism-based; method in brief: as §2
Staphylococcus aureus = test: Antibacterial activity against Staphylococcus aureus CCM 4516/08 after 24 to 48 hrs by microdilution broth method; assay type: functional, organism-based; method in brief: as §2
[11] = tested on: Staphylococcus epidermidis; test: Antibacterial activity against Staphylococcus epidermidis H 6966/08 up to 500 uM after 24 to 48 hrs by microdilution broth method; assay type: functional, organism-based; method in brief: as §2

| SMILES | MIC (Mycobacterium avium [1]) | log K [2] | MIC (Mycobacterium avium [3]) | MIC (Mycobacterium kansasii) | MIC [4] | Activity [5] | Activity (Lichtheimia corymbifera) | Activity (Aspergillus fumigatus) | Activity (Nakaseomyces glabratus) | Activity (Trichosporon asahii) | Activity (Pichia kudriavzevii) | Activity (Candida tropicalis) | Activity (Candida albicans) | Activity [6] | Activity [7] | Activity (Klebsiella pneumoniae [8]) | Activity (Klebsiella pneumoniae [9]) | Activity (Enterococcus sp.) | Activity [10] | Activity (Pseudomonas aeruginosa) | further results |
| --- | --- | --- | --- | --- | --- | --- | --- | --- | --- | --- | --- | --- | --- | --- | --- | --- | --- | --- | --- | --- | --- |
| CCCCCNc1cnc(C(N)=O)cn1 | > 100 µg/mL | 0.0181 | > 100 µg/mL | > 100 µg/mL | > 100 µg/mL | inactive | inactive | inactive | inactive | inactive | inactive | inactive | inactive | inactive | inactive | inactive | inactive | inactive | inactive | inactive | Activity (Escherichia coli): inactive; Activity (Staphylococcus aureus): inactive; Activity [11]: inactive |
| NC(=O)c1cncc(N)n1 | > 100 µg/mL | -0.7814 | > 100 µg/mL | > 100 µg/mL | > 100 µg/mL | inactive | inactive | inactive | inactive | inactive | inactive | inactive | inactive | inactive | inactive | inactive | inactive | inactive | inactive | inactive | Activity (Escherichia coli): inactive; Activity (Staphylococcus aureus): inactive; Activity [11]: inactive |
| CCCCCNc1cncc(C(N)=O)n1 | > 100 µg/mL | -0.0095 | > 100 µg/mL | > 100 µg/mL | 100 µg/mL | inactive | inactive | inactive | inactive | inactive | inactive | inactive | inactive | inactive | inactive | inactive | inactive | inactive | inactive | inactive | Activity (Escherichia coli): inactive; Activity (Staphylococcus aureus): inactive; Activity [11]: inactive |
| CNc1cnc(C(N)=O)cn1 | > 100 µg/mL | -0.6878 | > 100 µg/mL | > 100 µg/mL | > 100 µg/mL | inactive | inactive | inactive | inactive | inactive | inactive | inactive | inactive | inactive | inactive | inactive | inactive | inactive | inactive | inactive | Activity (Escherichia coli): inactive; Activity (Staphylococcus aureus): inactive; Activity [11]: inactive |
| NC(=O)c1cncc(NCCc2ccccc2)n1 | > 100 µg/mL | -0.0986 | > 100 µg/mL | > 100 µg/mL | > 100 µg/mL | inactive | inactive | inactive | inactive | inactive | inactive | inactive | inactive | inactive | inactive | inactive | inactive | inactive | inactive | inactive | Activity (Escherichia coli): inactive; Activity (Staphylococcus aureus): inactive; Activity [11]: inactive |
| CCNc1cnc(C(N)=O)cn1 | > 100 µg/mL | -0.552 | > 100 µg/mL | > 100 µg/mL | > 100 µg/mL | inactive | inactive | inactive | inactive | inactive | inactive | inactive | inactive | inactive | inactive | inactive | inactive | inactive | inactive | inactive | Activity (Escherichia coli): inactive; Activity (Staphylococcus aureus): inactive; Activity [11]: inactive |
| CCCNc1cncc(C(N)=O)n1 | > 100 µg/mL | -0.4386 | > 100 µg/mL | > 100 µg/mL | > 100 µg/mL | inactive | inactive | inactive | inactive | inactive | inactive | inactive | inactive | inactive | inactive | inactive | inactive | inactive | inactive | inactive | Activity (Escherichia coli): inactive; Activity (Staphylococcus aureus): inactive; Activity [11]: inactive |
| CCCCCCCNc1cncc(C(N)=O)n1 | 100 µg/mL (≈ 423 µM) | 0.4273 | 100 µg/mL (≈ 423 µM) | 212 µM | 106 µM | inactive | inactive | inactive | inactive | inactive | inactive | inactive | inactive | inactive | inactive | inactive | inactive | inactive | inactive | inactive | Activity (Escherichia coli): inactive; Activity (Staphylococcus aureus): inactive; Activity [11]: inactive |
| CCCCNc1cnc(C(N)=O)cn1 | > 100 µg/mL | -0.191 | > 100 µg/mL | > 100 µg/mL | > 100 µg/mL | inactive | inactive | inactive | inactive | inactive | inactive | inactive | inactive | inactive | inactive | inactive | inactive | inactive | inactive | inactive | Activity (Escherichia coli): inactive; Activity (Staphylococcus aureus): inactive; Activity [11]: inactive |
| NC(=O)c1cnc(N)cn1 | > 100 µg/mL | -0.7852 | > 100 µg/mL | > 100 µg/mL | > 100 µg/mL | inactive | inactive | inactive | inactive | inactive | inactive | inactive | inactive | inactive | inactive | inactive | inactive | inactive | inactive | inactive | Activity (Escherichia coli): inactive; Activity (Staphylococcus aureus): inactive; Activity [11]: inactive |
| CCCCNc1cncc(C(N)=O)n1 | > 100 µg/mL | -0.2162 | > 100 µg/mL | > 100 µg/mL | 100 µg/mL | inactive | inactive | inactive | inactive | inactive | inactive | inactive | inactive | inactive | inactive | inactive | inactive | inactive | inactive | inactive | Activity (Escherichia coli): inactive; Activity (Staphylococcus aureus): inactive; Activity [11]: inactive |
